From PubChem BioAssay
In the library only some 5.4% were active in any assay of this set; here they are far more common.
PostGolgi ctrl: growth inhibition of yeast control strain, primary screen, counter-screen for post-Golgi transport modulator project. inhibition, % at 10 µM. efflux-deficient yeast background strain, growth absorbance A615, 16 h. 5% of 98,000 active. AID 738, 2007
PostGolgi yeast: phenotypic screen on post-Golgi transport, primary screen; 0.9% of 98,000 active; post-Golgi transport phenotypic cell assay; inhibition, % at 10 µM;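 also: yeast cells grown in 1536-well plates; yeast grown about 18 h at 30C before absorbance read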
E coli WT exp: growth inhibitors of wild-type E. coli, primary screen, strain BW25113, expanded library, OD600; growth inhibition, % at 100 µM; OD600 absorbance; AID 710, 2007; 0.15% of 98,000 active;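 active = growth inhibition above about 50% at one test dose, limit read from the data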;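 also: growth measured after 20 h incubation at 37 °C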
PLAP act: PLAP enzyme activators, biochemical, luminescence, HTS | Alkaline phosphatase, placental type (Homo sapiens), P05187 | purified PLAP enzyme, luminescent substrate read-out; active compounds read high | activation fold at 20 µM | 1.2% of 96,000 active | AID 696, 2007; in the data active = activation fold above about 2
HePTP inh: inhibitors of human HePTP phosphatase, primary screen, biochemical, absorbance, leukemia target | Tyrosine-protein phosphatase non-receptor type 7 (Homo sapiens), P35236 | recombinant HePTP phosphatase activity, OD absorbance | inhibition, % at 20 µM | 0.64% of 110,000 active | AID 521, 2006; in the data active = inhibition above about 50%;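 also: plate controls were vehicle for no effect and reference inhibitor for full effect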
Target sequence (P35236 whole entry, looked up): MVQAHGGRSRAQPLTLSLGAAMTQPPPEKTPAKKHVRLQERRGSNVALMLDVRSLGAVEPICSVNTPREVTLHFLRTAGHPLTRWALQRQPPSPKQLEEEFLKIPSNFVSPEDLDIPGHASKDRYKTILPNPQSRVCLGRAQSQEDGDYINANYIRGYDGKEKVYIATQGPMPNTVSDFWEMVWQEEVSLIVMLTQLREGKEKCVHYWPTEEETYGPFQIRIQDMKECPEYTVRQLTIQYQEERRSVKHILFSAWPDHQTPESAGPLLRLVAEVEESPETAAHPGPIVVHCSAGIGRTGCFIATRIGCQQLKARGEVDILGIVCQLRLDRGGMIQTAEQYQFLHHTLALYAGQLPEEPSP
tolC growth inh: growth inhibitors of E. coli tolC mutant, primary screen, strain BW25113 ΔtolC::kan, 384-well. OD615. growth inhibition, % at 10 µM (by protocol). 2.2% of 65,000 active. AID 573, 2007;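 active = growth inhibition at or above a cutoff equal to the mean over every tested compound plus 3 SD, cut at about 60% in these data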;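 also: growth measured after 20 h incubation at 37 °C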
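signal = optical density read at 615 nm | test system = E. coli ΔtolC::kan strain BW25113 | timing = 20 h compound exposure of bacteria at 37 °C | buffer or medium = LB medium plus 50 µg/mL kanamycin | compound dosing = 10 µM final, single dose | evaluation = % inhibition of E. coli growth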
The depositor's hits bear a star; . = not tested or not shown. Rule as the data show it, unless noted: active = inhibition above about 30%; inactive = the rest.

SMILES	PostGolgi ctrl	PostGolgi yeast	E coli WT exp	PLAP act	HePTP inh	tolC growth inh
COc1ccccc1OCc1ccc(C(=O)NC(C)(C)C)o1	7	-3	3	1.1	-4	-7
C/C(=N\Nc1nc2c(s1)CCCC2)c1ccccc1	20	-3	-3	2.3*	.	.
CC1(C)Cc2c(sc3c2c(=N)n(Cc2ccco2)c(=O)n3Cc2ccc(Cl)cc2)CO1	97*	6	-20	1.7	14	64*
Cc1cccc(OCC(=O)O/N=C(\N)Cc2ccc(Cl)cc2Cl)c1	.	.	.	.	3	.
CCCc1cc(=O)oc2cc(OCc3nn[nH]n3)ccc12	14	-11	2	1	.	.
CCOC(=O)N1CCc2c(sc(NC(=O)c3ccc(S(=O)(=O)N4CCCC4)cc3)c2C#N)C1	10	7	0	.	11	27
COc1ccc(O)c(-c2[nH]ncc2C(=O)c2ccccc2)c1	-7	7	-7	.	-4	4
COc1ccc(-c2n[nH]c(C)c2-c2cnn(-c3ccccc3)c2)c(O)c1	.	.	.	.	2	14
CCOC(=O)Nc1ccc2c(C)cc(=O)oc2c1	33*	0	2	1	2	7
CN(C)c1ccc(CC2(CC(=O)c3ccccc3)C(=O)c3ccccc3C2=O)cc1	.	.	.	.	-7	.
Cc1ccc(S(=O)(=O)N2CCN(c3ccc4nnc(-c5ccccc5)n4n3)CC2)cc1	34*	-10	1	1.5	.	.
COc1ccc2c(c1)SC1=NCCS(=O)(=O)N12	1	-2	1	1	-1	-6
CCCCCCOC(=O)c1ccc(NC(=O)c2cc(OC)c(OC)c(OC)c2Br)cc1	14	-6	-13	2*	.	.
Nc1nc2n(n1)C1(CCCCC1)C1=C(CCCC1)N2	-1	15	0	2.1*	-12	-3
Cc1cccc(-c2nnc(NC(=O)c3ccc(Cl)cc3)o2)c1	81*	94*	30	1	1	100*
Cc1cc(Oc2ccc(Cl)cc2)nc(-c2ccccc2O)n1	-9	-5	-10	1	9	15
COc1ccc(CC(=O)Nc2c3c(nn2-c2cccc(Cl)c2)CS(=O)(=O)C3)cc1	34*	-2	-3	0.9	8	-5
Cc1cc(S(=O)(=O)Nc2cccnc2)c(C)s1	0	3	0	1.1	8	-11
O=C(NC1CCN(C(=O)NC2CCCCC2)CC1)c1ccco1	-3	14	-1	0.9	4	-9
CSc1ncc(Cl)c(C(=O)Nc2nnc(SC/C=C/c3ccccc3)s2)n1	12	2	-28	2.3*	.	.
Cc1cc(N2CCCCC2)n2ncc(-c3ccccc3)c2n1	4	18	-5	1.2	12	75*
O=C(Cn1nnc(-c2ccc(Cl)cc2)n1)NCCC1=CCCCC1	3	2	-2	0.4	9	-2
O=c1cc(N2CCCCC2)c(-c2ccccc2)nn1Cc1ccc(Cl)cc1Cl	28	2	-13	1.4	.	.
C=CCNC(=O)c1onc(CSc2ccc(F)cc2)c1C(=O)NCCOC	46*	0	0	1.1	.	.
CC(C)(C)NC(=O)NC(=O)CSc1nnc(-c2ccccc2F)n1N	-8	-3	8	0.9	.	.
SMILES	PostGolgi ctrl	PostGolgi yeast	E coli WT exp	PLAP act	HePTP inh	tolC growth inh
Cc1onc(-c2c(F)cccc2Cl)c1C(=O)Nc1nnc(-c2ccccc2)s1	10	-8	-1	0.9	.	.
Cc1ccc(NC(=S)c2nc3ccccc3[nH]2)cc1	51*	2	6	1	.	.
Cc1c(/C=C/c2nc3ccccc3c(=O)n2-c2ccc([N+](=O)[O-])cc2)c2ccccc2n1C	.	.	.	.	81*	.
CCOc1ccc(/C=C/C(=O)Nc2ccc(OC)cc2[N+](=O)[O-])cc1	1	-10	-1	1	.	.
CCOC(=O)c1ccccc1NC(=O)CSc1nccn1C	8	-3	1	.	-4	11
Cc1ccc(C)c(N2CCN(C(=O)c3ccccc3Br)CC2)c1	29	1	-8	.	2	69*
O=C(Cc1ccc(Cl)cc1)Nc1cccc(-c2nnc(-c3ccco3)o2)c1	4	1	-2	0.9	8	2
COc1cc(/C=C2/SC(=S)NC2=O)cc(Cl)c1OCc1cccc2ccccc12	.	.	.	.	102*	.
COC(=O)C1=C(C)N=C2SC(C#N)=C(N)N2C1c1ccc(OCc2ccccc2)cc1 (stereo unspecified)	16	24	2	1	.	.
c1ccc(-c2noc(COc3ccc4c(c3)OCO4)n2)cc1	4	3	-11	1.4	6	-23
COc1ccccc1Nc1nc2c(C)cccc2cc1C#N	0	-7	-16	1	.	.
CSc1nc2ccc(S(=O)(=O)NC3CCCCC3)cc2s1	71*	0	-2	0.8	10	16
CC(C)OCCCNc1ncnc2c1[nH]c1ccccc12	7	17	16	0.9	8	100*
CC(C)CCNc1nc2c(c(=O)n(Cc3cccc(F)c3)c(=O)n2C)n1C	41*	0	9	1.5	10	42
Nc1c2c3c(c(Cl)ccc3[nH]c1=O)C(=O)c1ccccc1-2	.	.	.	.	103*	.
O=C(CSc1nnc(Cn2c(=O)sc3ccccc32)n1CCc1ccccc1)N1CCCC1	5	0	0	.	1	3
CCc1cc(C(=O)Cc2ccc(F)cc2)c(O)cc1O	.	.	.	.	7	91*
FC(F)(F)c1nnc2ccc(N3CCOCC3)nn12	15	3	-3	1.2	9	-15
O=C(Nc1ccccc1N1CCCCC1)c1cccs1	51*	2	-6	0.8	5	100*
O=C1c2oc3ccccc3c(=O)c2C(c2ccc(Cl)cc2)N1c1ncccn1 (stereo unspecified)	.	.	.	.	4	-8
Cc1ccc(C(=C2C3C=CC2C2C(=O)NC(=O)C32)c2ccc(C)cc2)cc1 (stereo unspecified)	55*	-1	6	1	.	.
CCC1CCCCN1S(=O)(=O)c1ccc(Cl)c([N+](=O)[O-])c1 (stereo unspecified)	.	.	.	.	-2	.
Nc1ncc(-c2nnnn2-c2ccc(Cl)cc2)c(-c2ccc(Cl)cc2)n1	36*	-10	-9	0.8	.	.
Cc1cc(NC(=O)c2ccccc2)sc1C	-4	16	54*	1	2	98*
Cc1nn(C)c(C)c1S(=O)(=O)N1CCC(C(=O)NC2CCCCCC2)CC1	2	-3	-7	1.1	7	-6
COc1ccc(/C=C2\C(=O)NC(=O)N(c3ccccc3)C2=O)c(C)c1	.	.	.	.	6	.
COc1ccc2c(c1)CCc1c(C(=O)N3CCCc4ccccc43)noc1-2	14	-4	-13	1.3	11	71*
CCCCCCOC(=O)C(C#N)c1nc2ccccc2nc1N1CCOCC1 (stereo unspecified)	16	-8	-7	1.2	3	1
